Columns and labels:
[1] = test system: A 172; assay: Inhibition of nitric oxide formation in human A172 cells; format: functional, cell-based
How it was run: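 Human A172 cells were stimulated with cytokines to induce NO formation, with compound present. Nitrite/NO produced was read with Griess reagent and IC50 determined.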

[2] = biological target: Nitric oxide synthase, inducible (Homo sapiens, UniProt P35228); assay: Inhibition of tetracycline-induced iNOS expressed in SF9 cells
How it was run: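 SF9 cells transfected with iNOS in a tetracycline-inducible system, expression induced by tetracycline. NOS activity was measured as conversion of radiolabeled arginine to radiolabeled citrulline. IC50 was averaged over at least two separate experiments unless noted otherwise.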

[3] = Bioavailability in rat at 10 mg/kg, po; format: ADME, organism-based; conditions: in vivo
How it was run: (§1)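 Rat, oral dose of 10 mg/kg. Readouts were Cmax, terminal half-life, AUC to infinity and oral bioavailability (%F).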

[4] = Metabolic stability in rat liver microsomes after 3 hrs; format: ADME, Microsome; conditions: read-out: Stability
How it was run: (§2)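 Compound incubated with rat, dog or human liver microsomes for 3 h. Stability was reported as percent parent remaining.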

[5] = AUC (infinity) in rat at 10 mg/kg, po; format: ADME, organism-based; set-up: time infinity, dose 10 mg/kg, route oral; conditions: plasma; how it was run: as §1
[6] = Half life in rat at 2 mg/kg, iv; format: ADME, organism-based; set-up: dose 2 mg/kg, route intravenous; conditions: in vivo
How it was run: (§3)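 Rat, intravenous dose of 2 mg/kg. Readouts were half-life, clearance, steady-state volume of distribution and AUC to infinity.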

[7] = Metabolic stability in human liver microsomes after 3 hrs; format: ADME, Microsome; conditions: read-out: Stability; how it was run: as §2
[8] = Cmax in rat at 10 mg/kg, po; format: ADME, organism-based; set-up: dose 10 mg/kg, route oral; conditions: in vivo; how it was run: as §1
[9] = test system: Rattus norvegicus; assay: AUC (infinity) in rat at 2 mg/kg, iv; format: ADME, organism-based, Plasma; set-up: time infinity, dose 2 mg/kg, route intravenous; conditions: in vivo; how it was run: as §3
[10] = Metabolic stability in dog liver microsomes after 3 hrs; format: ADME, Canis lupus familiaris, Microsome; conditions: read-out: Stability; how it was run: as §2
[11] = Half life in rat at 10 mg/kg, po; format: ADME, organism-based; set-up: dose 10 mg/kg, route oral; conditions: in vivo; how it was run: as §1
[12] = Volume of distribution at steady state in rat at 2 mg/kg, iv; format: ADME, organism-based; set-up: dose 2 mg/kg, route intravenous; conditions: in vivo, read-out: Vss; how it was run: as §3
[13] = Clearance in rat at 2 mg/kg, iv; format: ADME, organism-based; set-up: dose 2 mg/kg, route intravenous; conditions: in vivo; how it was run: as §3

Nitric oxide synthase, inducible, sequence (P35228 whole entry): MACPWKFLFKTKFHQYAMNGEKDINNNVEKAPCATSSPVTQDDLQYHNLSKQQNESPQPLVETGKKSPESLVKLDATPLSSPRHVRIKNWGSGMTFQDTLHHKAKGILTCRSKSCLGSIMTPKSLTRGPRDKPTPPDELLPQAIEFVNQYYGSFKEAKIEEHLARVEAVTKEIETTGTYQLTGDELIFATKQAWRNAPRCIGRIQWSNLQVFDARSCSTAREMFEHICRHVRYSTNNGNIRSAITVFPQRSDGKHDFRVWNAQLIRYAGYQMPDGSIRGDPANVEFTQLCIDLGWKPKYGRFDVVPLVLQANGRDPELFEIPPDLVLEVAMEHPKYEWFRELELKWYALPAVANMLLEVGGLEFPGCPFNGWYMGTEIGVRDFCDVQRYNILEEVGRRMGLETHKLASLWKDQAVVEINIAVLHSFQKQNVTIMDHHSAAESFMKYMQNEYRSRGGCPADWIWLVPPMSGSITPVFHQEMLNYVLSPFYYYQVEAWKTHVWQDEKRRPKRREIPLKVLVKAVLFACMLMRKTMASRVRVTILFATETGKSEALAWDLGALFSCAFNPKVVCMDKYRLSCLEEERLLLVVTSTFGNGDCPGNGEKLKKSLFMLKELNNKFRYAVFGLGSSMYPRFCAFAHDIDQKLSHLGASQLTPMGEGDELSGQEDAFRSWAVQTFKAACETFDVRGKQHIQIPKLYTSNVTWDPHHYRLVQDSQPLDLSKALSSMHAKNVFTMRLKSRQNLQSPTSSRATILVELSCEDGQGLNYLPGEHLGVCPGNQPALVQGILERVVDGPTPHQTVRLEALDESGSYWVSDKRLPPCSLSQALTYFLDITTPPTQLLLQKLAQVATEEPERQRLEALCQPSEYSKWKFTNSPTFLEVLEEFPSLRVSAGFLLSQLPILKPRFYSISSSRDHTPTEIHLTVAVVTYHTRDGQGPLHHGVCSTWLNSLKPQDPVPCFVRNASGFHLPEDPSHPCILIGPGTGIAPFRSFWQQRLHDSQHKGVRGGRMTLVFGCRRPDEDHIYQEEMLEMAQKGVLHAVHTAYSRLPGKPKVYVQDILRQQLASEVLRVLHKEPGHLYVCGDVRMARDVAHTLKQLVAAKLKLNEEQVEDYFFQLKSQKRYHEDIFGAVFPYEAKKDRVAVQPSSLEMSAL

IC50 [1] | IC50 [2] | SMILES | also measured
52 nM | 590 nM | c1cn(-c2ccc(OC3CCCN(Cc4ccc5c(c4)OCO5)C3)nn2)cn1 (stereo unspecified) | –
1500 nM | – | c1cn(-c2ccc(OCCN(Cc3ccc4c(c3)OCO4)Cc3ccc4c(c3)OCO4)cc2)cn1 | –
100 nM | 2200 nM | c1cn(-c2ccc(OCC3CCCCN3Cc3ccc4c(c3)OCO4)cc2)cn1 (stereo unspecified) | –
240 nM | – | c1cn(-c2ccc(OCCNCc3ccc4c(c3)OCO4)cc2)cn1 | –
1600 nM | – | CC1CCCCN1CCCNC(=O)CN(CCOc1ccc(-n2ccnc2)cc1)Cc1ccc2c(c1)OCO2 (stereo unspecified) | –
> 10000 nM | – | c1cn(-c2ccc(O[C@@H]3CCN(Cc4ccc5c(c4)OCO5)C3)cc2)cn1 | –
1800 nM | – | O=C(CN(CCOc1ccc(-n2ccnc2)cc1)Cc1ccc2c(c1)OCO2)NCc1ccc(C(F)(F)F)cc1 | –
9 nM | 72 nM | c1cn(-c2ccc(O[C@H]3CCCN(Cc4ccc5c(c4)OCO5)C3)cc2)cn1 | bioavailability [3]: 100%; remaining at 3 h [4]: 47%; AUC(0-inf) [5]: 2600 ng·h/mL; half-life [6]: 2.2 h; remaining at 3 h [7]: 31%; Cmax [8]: 800 ng/mL; AUC [9]: 280 ng·h/mL; remaining at 3 h [10]: 89%; half-life [11]: 2.9 h; Vd [12]: 21 L/kg; clearance [13]: 128 mL/min/kg
1200 nM | – | CCOC(=O)CN(CCOc1ccc(-n2ccnc2)cc1)Cc1ccc2c(c1)OCO2 | –
1700 nM | – | c1cn(-c2ccc(O[C@@H]3CCCN(Cc4ccc5c(c4)OCO5)C3)cc2)cn1 | –
78 nM | – | c1cn(-c2ccc(OC3CCCCN(Cc4ccc5c(c4)OCO5)C3)cc2)cn1 (stereo unspecified) | –
250 nM | 1200 nM | c1cn(-c2ccc(OC[C@H]3CCCN3Cc3ccc4c(c3)OCO4)cc2)cn1 | –
57 nM | 250 nM | c1cn(-c2ccc(OC3CCCN(Cc4ccc5c(c4)OCO5)C3)cc2)cn1 (stereo unspecified) | –
4200 nM | – | c1cn(-c2ccc(OC3CCN(Cc4ccc5c(c4)OCO5)C3)cc2)cn1 (stereo unspecified) | –
640 nM | – | O=C(CN(CCOc1ccc(-n2ccnc2)cc1)Cc1ccc2c(c1)OCO2)NCc1ccc2c(c1)OCO2 | –
> 10000 nM | – | c1cn(-c2ccc(OCC3CCCN(Cc4ccc5c(c4)OCO5)C3)cc2)cn1 (stereo unspecified) | –
> 10000 nM | – | O=C(O)CN(CCOc1ccc(-n2ccnc2)cc1)Cc1ccc2c(c1)OCO2 | –
1600 nM | – | c1cn(-c2ccc(O[C@H]3CCN(Cc4ccc5c(c4)OCO5)C3)cc2)cn1 | –
10 nM | 120 nM | c1cn(-c2ccc(NC3CCCN(Cc4ccc5c(c4)OCO5)C3)cc2)cn1 (stereo unspecified) | –

Reference: ChEMBL document CHEMBL1147912, “1-(1,3-Benzodioxol-5-ylmethyl)-3-[4-(1H-imidazol-1-yl)phenoxy]-piperidine analogs as potent and selective inhibitors of nitric oxide formation” (Bioorg Med Chem Lett, 2007)
